In the EternaBench riboswitch data:

Tested on: MS2 coat protein
Experiment: apparent Kd, MS2 coat protein; higher = weaker binding; RNA-MaP array; FMN 200 µM where present
Procedure, shortened: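 Stalled E. coli RNA polymerase transcribed each design on Illumina sequencing-chip clusters. The clusters were titrated with SNAP-549-labelled MS2 coat protein, starting at 0.7 or 1.5 nM and doubling up to 3 µM, first without ligand and then with constant ligand, in 100 mM Tris-HCl pH 7.5, 80 mM KCl, 4 mM MgCl2, BSA, DTT, yeast tRNA and Tween-20. Green signal was normalised to red-channel RNA signal and to the control-cluster median Fmax. The apparent Kd is the median of filtered binding-curve fits made for each cluster.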

[1] = designed as: OFF switch for flavin mononucleotide, no ligand
[2] = ligand present: flavin mononucleotide, designed as: OFF switch for flavin mononucleotide
[3] = designed as: ON switch for flavin mononucleotide, no ligand
[4] = ligand present: flavin mononucleotide, designed as: ON switch for flavin mononucleotide

Row | Sequence | apparent Kd [1] [nM] | apparent Kd [2] [nM] | apparent Kd [3] [nM] | apparent Kd [4] [nM]
1 | CCGGAAAUGGAGGAUAUAGGAGUCGAUAGACACCUAGAAGGUCAGACAUGAGGAUCACCCAUGUGUCCUACCGG | 17.2 | 21.8 |  | 
2 | CCGGAAUCCUAGGAUAUGCUAGACGAUAGUCUAGCAGAAGGAGGAACAUGAGGAUCACCCAUGUGUCCUACCGG | 17.2 | 22.1 |  | 
3 | CCGGAGACGGGUAGCCUGACAUGAGGAUCACCCAUGUAAUACGAGGAUAUGGAUCCUAAUUGGAUCCAGAAGGUGUCAGGCUAC |  |  | 908 | 729
4 | CCGGAGUCAGGAUAUACGAACAUGUCGCCAGAUGUCAAGGUACAUGAGGAUCACCCAUGUAGAAGGGAGGAGAA | 96.1 | 56.8 |  | 
5 | CCGGGUUAUGUUAGGAUAUGUAGGCCGCAACCGGAACAGAAGGGACAUGAGGAUCACCCAUGUGAUAUUCCCGG | 23.3 | 30.8 |  | 
6 | CCGGUAUAGGAGGAUAUAGGAGUCGAUAGACACCUAGAAGGCCUGACAUGAGGAUCACCCAUGUGUCCUACCGG | 17 | 20 |  | 
7 | CCGUCCUGAGGAUAUCCACCCUCAUACAUGAGGAUCACCCAUGUUCACCCUUGGGUUCCCGGAGAAGGCAGUUUUC | 243 | 374 |  | 
8 | CCUAAGGAGGCAGGAUAUAGUGUGGUGGCCGGGCUCCCACGGCGAGCGGCACUAGAAGGGUCGCUACAUGAGGAUCACCCAUGU |  |  | 25 | 17.3
9 | CCUCCACAUGAGGAUCACCCAUGUCAGGAUAUCGUGUGUUUUUUUUCGGCCGCGCGUGCGAGAAGGGACGUCUU | 19.5 | 19.8 |  | 
10 | CCUCGACAUGAGGAUCACCCAUGUCAGGAUAUUGUGUUUUGGGUUUUUUACCUUUAGGCAAGAAGGGAUGUGUG | 16.4 | 24.1 |  | 
11 | CCUCUAACCUAGGAUAUAGGUAGACCUAGUCGCCUAGAAGGAGGUACAUGAGGAUCACCCAUGUAUAUUGGGCU | 277 | 127 |  | 
12 | CCUCUACAUGAGGAUCACCCAUGUGAGGAUAUAAGAUUGCGGAUUCCGCACUACGGUCUUAGAAGGCGCGUGGA | 19 | 38.1 |  | 
13 | CCUCUACAUGAGGAUCACCCAUGUGAGGAUAUCAAAGCCAGAGCGGCGCUCUGGCCCAUGAGAAGGUGCAUGGA | 25.9 | 133 |  | 
14 | CCUGCACAUGAGGAUCACCCAUGUCAGGAUAUCUCGCCGUCGGCUUGCCGACGGUAUUAGAGAAGGGACAAGGG | 23.4 | 29 |  | 
15 | CCUGCACAUGAGGAUCACCCAUGUUAGGAUAUCUCGCCGUCGGCUUGCCGACGGUAUUAGAGAAGGGACAAGGG | 34.7 | 45.5 |  | 
16 | CCUGGAUCAUGAGGAUAUGGCACCUUAUUGGUGCCAGAAGGCAUGUCUCUUGACAUGAGGAUCACCCAUGUAAUAAAUUCCAGG |  |  | 1020 | 124
17 | CCUUUUGUAUAAGGAUAUGUAACAAGGUGUAGGCUGGUAGGACUUGCGCUUACAGAAGGUAUACAUGAGGAUCACCCAUGUCGA | 22.2 | 107 |  | 
18 | CGAAGUCCGUAGAAGGGUGACAUGAGGAUCACCCAUGUGCGAGCGGAGAGAGUCAGCGGCUCGCCACAGGAUAUACGGAGCACG |  |  | 103 | 29.1
19 | CGACCACAUGAGGAUCACCCAUGUAAGGAUAUAUUGAAUGAGCCGGCGGCAGUAAAAGAUAGAAGGUGCGUGUA | 23.1 | 22 |  | 
20 | CGAGACCUCACAGGAUAUGCUGGACUUUGUCCAGCAGAAGGGUGAAAACAUGAGGAUCACCCAUGUAUGGUCUCCAAAUUUAAC |  |  | 175 | 12.9
21 | CGAGAGGCAGGAUAUAGUAUUUGCGACAUGAGGAUCACCCAUGUAUAUACAGUCGCUCCGUUAGAAGGGCCAUUUC | 22.8 | 33.2 |  | 
22 | CGAGAUACGCUCGUCCGAAAGGAACAUGAGGAUCACCCAUGUAGAAGGCGAUCCGCAACUCGGAUUGAGGAUAUAUACUGCAGA | 139 | 91.2 |  | 
23 | CGAUACAUGAGGGUCUCCCAUGACAUGAGGAUCACCCAUGUGCAGGAUAUACGUGUGAUGGUAUAGUAGAAGGGCAGUCUAUGU | 70.6 | 99.9 |  | 
24 | CGAUAGUGUAGUUAUCCGUAGCGAACAUGAGGAUCACCCAUGUAGGAUAUGUUACUAAACUAGUAACAGAAGGGCAUGAGUCUU | 28.6 | 75.6 |  | 
25 | CGAUAUAUGAAGGGCGAAAGCCCACAUGAGGAUCACCCAUGUAGAAGGCGAUCCGCAACGCGGAUCGAGGAUAUAUAGUAUACA | 9.48 | 10.4 |  | 
26 | CGAUCGUUGCAGAAGGUUAAAUAAUUAUCUACAUGUUUUACAUGAGGAUCACCCAUGUUUAUGUUGAAGGAUAUGCAAGGGUCG | 8.02 | 8.09 |  | 
27 | CGAUCGUUGCAGAAGGUUAUUUUUUUAACAAUUCUCUUAACAUGAGGAUCACCCAUGUUUUUGAUGAAGGAUAUGCAAGGGUCG | 5.76 | 5.5 |  | 
28 | CGAUGACUGGUGAGGAUAUCGUGUUCGAAAGAACGUGAGAAGGCACAUGAGGAUCACCCAUGUGAUCCUCAUCG | 29.8 | 206 |  | 
